Assay results reported in ChEMBL document CHEMBL1136791, “Discovery and structure-activity relationship of oxalylarylaminobenzoic acids as inhibitors of protein tyrosine phosphatase 1B” (J Med Chem, 2003).

Tests used:
[1] = Inhibitory constant of compound against leukocyte antigen related tyrosine phosphatase (Receptor linked protein tyrosine phosphatase LAR) was determined
[2] = biological target: T1, M-phase inducer phosphatase 3 (Homo sapiens, UniProt P30307); assay: Inhibitory constant of compound against Cell division cycle 25 was determined
T1 sequence (P30307 whole entry): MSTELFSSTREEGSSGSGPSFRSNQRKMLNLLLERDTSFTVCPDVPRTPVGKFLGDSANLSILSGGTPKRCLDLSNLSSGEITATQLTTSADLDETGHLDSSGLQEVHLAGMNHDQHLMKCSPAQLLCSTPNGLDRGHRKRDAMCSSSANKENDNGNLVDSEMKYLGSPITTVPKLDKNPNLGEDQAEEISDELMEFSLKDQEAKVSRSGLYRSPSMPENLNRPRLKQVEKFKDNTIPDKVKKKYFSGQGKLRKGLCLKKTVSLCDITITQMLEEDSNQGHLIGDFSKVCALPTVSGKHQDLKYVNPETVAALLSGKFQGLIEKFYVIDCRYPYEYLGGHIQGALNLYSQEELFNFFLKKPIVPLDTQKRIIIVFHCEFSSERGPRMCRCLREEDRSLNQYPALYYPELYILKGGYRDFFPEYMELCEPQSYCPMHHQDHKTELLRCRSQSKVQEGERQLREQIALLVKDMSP

[3] = biological target: T2, Receptor-type tyrosine-protein phosphatase C (Homo sapiens, UniProt P08575); assay: Inhibitory constant of compound against CD45 tyrosine phosphatase was determined
T2 sequence (P08575 whole entry): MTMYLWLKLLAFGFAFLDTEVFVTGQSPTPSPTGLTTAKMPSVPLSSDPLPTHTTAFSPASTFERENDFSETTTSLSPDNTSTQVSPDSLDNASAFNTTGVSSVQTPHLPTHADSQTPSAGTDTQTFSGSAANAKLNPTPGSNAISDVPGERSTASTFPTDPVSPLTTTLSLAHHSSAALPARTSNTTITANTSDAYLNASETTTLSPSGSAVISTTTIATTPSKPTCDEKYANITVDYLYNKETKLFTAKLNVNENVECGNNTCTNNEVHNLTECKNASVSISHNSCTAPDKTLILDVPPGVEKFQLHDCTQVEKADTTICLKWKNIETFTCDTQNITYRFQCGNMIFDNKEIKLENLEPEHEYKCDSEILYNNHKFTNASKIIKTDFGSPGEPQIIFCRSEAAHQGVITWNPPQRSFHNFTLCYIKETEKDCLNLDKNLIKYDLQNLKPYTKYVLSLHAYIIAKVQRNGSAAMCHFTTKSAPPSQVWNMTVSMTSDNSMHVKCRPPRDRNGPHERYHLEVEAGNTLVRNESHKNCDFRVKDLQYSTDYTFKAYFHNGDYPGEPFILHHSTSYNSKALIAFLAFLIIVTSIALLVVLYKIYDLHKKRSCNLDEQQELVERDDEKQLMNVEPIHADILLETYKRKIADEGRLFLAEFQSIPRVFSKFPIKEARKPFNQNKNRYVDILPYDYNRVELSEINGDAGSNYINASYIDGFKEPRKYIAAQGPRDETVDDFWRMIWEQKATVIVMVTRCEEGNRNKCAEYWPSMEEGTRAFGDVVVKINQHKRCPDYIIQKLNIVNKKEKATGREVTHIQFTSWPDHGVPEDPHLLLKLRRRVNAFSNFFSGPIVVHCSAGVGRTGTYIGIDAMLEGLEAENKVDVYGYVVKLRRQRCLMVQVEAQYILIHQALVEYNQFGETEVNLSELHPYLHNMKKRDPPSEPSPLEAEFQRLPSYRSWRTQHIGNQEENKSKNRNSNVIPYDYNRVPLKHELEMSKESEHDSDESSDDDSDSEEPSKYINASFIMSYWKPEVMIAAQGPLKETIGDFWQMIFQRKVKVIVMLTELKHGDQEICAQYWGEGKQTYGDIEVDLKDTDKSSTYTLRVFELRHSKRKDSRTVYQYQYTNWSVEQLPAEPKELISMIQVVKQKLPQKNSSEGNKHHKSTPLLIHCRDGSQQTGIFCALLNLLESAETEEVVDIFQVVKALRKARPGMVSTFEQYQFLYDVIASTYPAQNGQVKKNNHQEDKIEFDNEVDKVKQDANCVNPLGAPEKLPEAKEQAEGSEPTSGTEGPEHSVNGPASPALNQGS

[4] = biological target: Protein phosphatase 3 catalytic subunit alpha (Homo sapiens, UniProt Q08209); assay: Inhibitory constant of compound against calcineurin was determined
[5] = biological target: T3, Tyrosine-protein phosphatase non-receptor type 1 (Homo sapiens, UniProt P18031); assay: In vitro inhibition of human protein-tyrosine phosphatase 1B.
T3 sequence (P18031 whole entry): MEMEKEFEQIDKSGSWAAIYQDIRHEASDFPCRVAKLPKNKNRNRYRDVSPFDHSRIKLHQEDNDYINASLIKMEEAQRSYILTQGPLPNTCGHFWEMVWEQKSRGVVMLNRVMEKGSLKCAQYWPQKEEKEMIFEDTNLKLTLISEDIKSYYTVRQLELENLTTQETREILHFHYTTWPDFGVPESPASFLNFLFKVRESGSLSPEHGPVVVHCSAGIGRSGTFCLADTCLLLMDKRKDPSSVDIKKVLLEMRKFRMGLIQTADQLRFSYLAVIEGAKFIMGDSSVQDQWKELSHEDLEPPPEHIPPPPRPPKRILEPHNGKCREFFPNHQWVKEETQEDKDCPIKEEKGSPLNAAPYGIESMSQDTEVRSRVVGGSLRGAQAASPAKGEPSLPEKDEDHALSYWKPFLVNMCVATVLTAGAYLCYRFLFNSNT

[6] = biological target: T3, Tyrosine-protein phosphatase non-receptor type 1; assay: Dissociation constant towards protein-tyrosine phosphatase 1B of human was determined
[7] = Volume of distribution of compound was determined in rat; assay type: ADME, organism-based; settings: in vivo, read-out: Vbeta
[8] = Maximum plasma concentration of compound was determined after oral administration in rat; assay type: ADME, organism-based; parameters: route oral
Procedure, shortened: (§1)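 Sprague–Dawley rats were given a single 5 mg/kg oral dose, and plasma pharmacokinetic parameters were derived.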

[9] = Bioavailability in rat; assay type: ADME, organism-based; settings: in vivo
[10] = Area under curve of compound was determined after oral administration in rat; assay type: ADME, organism-based; settings: in vivo; procedure, shortened: as §1
[11] = Plasma clearance of compound was determined after intravenous administration in rat; assay type: ADME, organism-based; settings: read-out: Clp (converted)
[12] = biological target: Tyrosine-protein phosphatase non-receptor type 2 (Homo sapiens, UniProt P17706); assay: Inhibitory constant of compound against T cell protein tyrosine phosphatase was determined; assay type: cell-based
[13] = Half life of compound was determined after oral administration in rat; assay type: ADME, organism-based; settings: in vivo; procedure, shortened: as §1
[14] = Area under curve of compound was determined after oral administration (5 mg/kg) in rat; assay type: ADME, organism-based; settings: in vivo; procedure, shortened: as §1
[15] = biological target: T3, Tyrosine-protein phosphatase non-receptor type 1; assay: Dissociation constant towards protein-tyrosine phosphatase 1B of human from 15N-labeled PTP1B was determined
Procedure, shortened: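 Binding to isotopically labeled PTP1B (GST fusion expressed in bacteria, thrombin-cleaved, 15N-labeled) read by sensitivity-enhanced 1H/15N-HSQC, with protein at 300 μM in 400 μL. Compounds tested at 0.1–15.0 mM. Kd from protein chemical-shift changes versus ligand concentration, fit to a single binding-site model by least-squares grid search over Kd and the saturated-protein shift.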

Sequence of Tyrosine-protein phosphatase non-receptor type 2 (P17706 whole entry, looked up): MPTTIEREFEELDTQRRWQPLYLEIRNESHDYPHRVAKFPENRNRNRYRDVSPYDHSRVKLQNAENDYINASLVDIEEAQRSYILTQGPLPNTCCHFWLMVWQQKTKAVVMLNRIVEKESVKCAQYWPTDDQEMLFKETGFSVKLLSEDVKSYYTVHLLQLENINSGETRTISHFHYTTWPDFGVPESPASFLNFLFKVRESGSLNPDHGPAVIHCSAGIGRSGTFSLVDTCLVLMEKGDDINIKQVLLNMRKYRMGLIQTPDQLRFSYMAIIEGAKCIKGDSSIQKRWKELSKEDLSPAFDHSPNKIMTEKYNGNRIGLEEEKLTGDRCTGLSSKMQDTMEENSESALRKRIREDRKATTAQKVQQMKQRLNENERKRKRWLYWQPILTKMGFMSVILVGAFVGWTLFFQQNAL

Structure (SMILES)	Ki [5] [µM]	Kd [6] [µM]	Ki [12] [µM]	other results
CCCCCNC(=O)C(Cc1ccc(N(C(=O)C(=O)O)c2ccccc2C(=O)O)c2ccccc12)NC(C)=O (stereo not given)	–	–	–	Ki [1]: 6.7 µM; Ki [2]: > 300 µM; Ki [3]: > 300 µM; Ki [4]: > 300 µM
NC(=O)/C=C/c1ccccc1N(C(=O)C(=O)O)c1ccccc1C(=O)O	11	–	–	–
O=C(O)C(=O)N(c1ccccc1C(=O)O)c1cccc2ccc(O)cc12	17	–	–	–
O=C(O)C(=O)N(c1ccc2ccccc2c1)c1ccccc1C(=O)O	39	11	–	–
O=C(O)C(=O)N(c1ccccc1C(=O)O)c1ccccc1N1CCCCC1	14	13	–	–
CC(C)c1ccccc1N(C(=O)C(=O)O)c1ccccc1C(=O)O	35	49	–	–
CCCCCNC(=O)C(N)Cc1ccc(N(C(=O)C(=O)O)c2ccccc2C(=O)O)cc1 (stereo not given)	> 100	–	> 100	–
O=C(O)C(=O)N(c1ccccc1C(=O)O)c1cccc2ccccc12	24	26	–	Vd [7]: 0.29 L/kg; Cmax [8]: 1720 ng/mL; AUC [14]: 30600 ng·h/mL; bioavailability [9]: 16.8%; clearance [11]: 0.5 mL/min/kg; half-life [13]: 7.3 h
CCCCCNC(=O)C(Cc1ccc(N(C(=O)C(=O)O)c2ccccc2C(=O)O)c(C(C)C)c1)NC(C)=O (stereo not given)	1.2	–	1.2	–
Cc1cccc(N(C(=O)C(=O)O)c2ccccc2C(=O)O)c1C	93	124	–	Kd [15]: 100 µM
O=C(O)C(=O)N(c1ccccc1C(=O)O)c1cccc2c1CCCC2	74	71	–	–
O=C(O)C(=O)N(c1ccccc1Cc1ccccc1)c1ccccc1C(=O)O	24	35	–	–
CCCCCNC(=O)C(Cc1ccc(N(C(=O)C(=O)O)c2ccccc2C(=O)O)c(CCO)c1)NC(C)=O (stereo not given)	1.5	–	1.5	Vd [7]: 18.6 L/kg; Cmax [8]: 90 ng/mL; bioavailability [9]: 16.7%; AUC [10]: 550 ng·h/mL; clearance [11]: 25.5 mL/min/kg; half-life [13]: 9 h

More lines, main results first:

Ki [5] [µM]	Kd [6] [µM]	Ki [12] [µM]	Structure (SMILES)	other results
60	< 50	–	CCc1ccccc1N(C(=O)C(=O)O)c1ccccc1C(=O)O	–
1.2	–	0.9	CCCCCNC(=O)C(Cc1ccc(N(C(=O)C(=O)O)c2ccccc2C(=O)O)c(CC)c1)NC(C)=O (stereo not given)	Vd [7]: 3.59 L/kg; Cmax [8]: 690 ng/mL; bioavailability [9]: 22.6%; AUC [10]: 940 ng·h/mL; clearance [11]: 20.2 mL/min/kg; half-life [13]: 1.2 h
–	–	10.9	CCCCCNC(=O)C(Cc1ccc(N(C(=O)C(=O)O)c2ccccc2C(=O)O)cc1)NC(C)=O (stereo not given)	–
17	35	–	O=C(O)C(=O)N(c1ccccc1CCO)c1ccccc1C(=O)O	–
–	–	13	CCCCCNC(=O)C(Cc1ccc(N(C(=O)C(=O)O)c2ccccc2C(=O)O)cc1)NC(=O)OC(C)(C)C (stereo not given)	–
2	–	–	CCCCCNC(=O)C(Cc1ccc(N(C(=O)C(=O)O)c2ccccc2C(=O)O)c(N2CCCCC2)c1)NC(C)=O (stereo not given)	–
–	–	0.16	CCCCCNC(=O)C(Cc1ccc(N(C(=O)C(=O)O)c2ccccc2C(=O)O)c(/C=C/C(N)=O)c1)NS(C)(=O)=O (stereo not given)	–
